Laboratory results reported in ChEMBL document CHEMBL1142961, “Novel selective inhibitors of the zinc plasmodial aminopeptidase PfA-M1 as potential antimalarial agents” (J Med Chem, 2007).
≈ marks a conversion by molar mass, not a printed value.

Tests used:
Aminopeptidase N [1] = target: T1, Aminopeptidase N (Plasmodium falciparum FcB1/Columbia, UniProt O96935); experiment: Inhibition of Plasmodium falciparum FcB1 M1 aminopeptidase
T1 sequence (O96935 whole entry): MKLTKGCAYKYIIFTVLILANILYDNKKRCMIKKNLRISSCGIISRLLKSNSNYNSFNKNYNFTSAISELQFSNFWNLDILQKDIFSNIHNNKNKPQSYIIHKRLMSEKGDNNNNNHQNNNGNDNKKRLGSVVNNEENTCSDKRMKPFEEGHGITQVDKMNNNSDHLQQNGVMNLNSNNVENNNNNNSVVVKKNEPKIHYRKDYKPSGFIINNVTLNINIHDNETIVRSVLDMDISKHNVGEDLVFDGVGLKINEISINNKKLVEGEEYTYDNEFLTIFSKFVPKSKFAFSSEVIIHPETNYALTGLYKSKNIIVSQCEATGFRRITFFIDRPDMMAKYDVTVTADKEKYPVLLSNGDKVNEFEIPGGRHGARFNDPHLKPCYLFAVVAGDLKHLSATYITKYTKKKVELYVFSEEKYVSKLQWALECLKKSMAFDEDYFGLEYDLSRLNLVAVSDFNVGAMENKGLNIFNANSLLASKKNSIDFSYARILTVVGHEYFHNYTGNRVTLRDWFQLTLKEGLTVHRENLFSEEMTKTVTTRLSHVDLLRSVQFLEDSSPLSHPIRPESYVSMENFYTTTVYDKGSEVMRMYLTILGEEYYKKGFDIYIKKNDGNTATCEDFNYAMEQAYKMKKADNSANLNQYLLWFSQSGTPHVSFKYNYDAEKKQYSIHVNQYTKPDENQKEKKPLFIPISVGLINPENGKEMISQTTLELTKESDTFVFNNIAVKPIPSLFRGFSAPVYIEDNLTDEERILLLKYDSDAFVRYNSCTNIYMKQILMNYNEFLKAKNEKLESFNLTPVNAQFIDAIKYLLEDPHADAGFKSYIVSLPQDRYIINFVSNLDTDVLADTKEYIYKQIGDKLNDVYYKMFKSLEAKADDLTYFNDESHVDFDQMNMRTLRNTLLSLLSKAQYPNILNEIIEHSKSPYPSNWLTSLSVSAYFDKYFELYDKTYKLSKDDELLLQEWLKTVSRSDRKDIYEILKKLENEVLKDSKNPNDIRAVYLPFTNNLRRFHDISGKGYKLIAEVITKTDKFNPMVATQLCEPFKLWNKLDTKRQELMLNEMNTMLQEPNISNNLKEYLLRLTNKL
Summary of the method: (§1)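 Native enzyme purified from P. falciparum FcB1, diluted 10-fold in 25 mM Tris-HCl pH 7.4. Preincubated with inhibitor for 10 min at room temperature, then Leu-pNA substrate added (0.3 mM stock, Km 0.099 mM). Kinetics followed at 405 nm at room temperature. Initial velocities normalized to a no-inhibitor control. Single-point screen at 10 µM; IC50 from velocity versus inhibitor concentration curves. Bestatin used as reference.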

Aminopeptidase N [2] = target: T2, Aminopeptidase N (Sus scrofa, UniProt P15145); experiment: Inhibition of pig kidney microsomal APN
T2 sequence (P15145 whole entry): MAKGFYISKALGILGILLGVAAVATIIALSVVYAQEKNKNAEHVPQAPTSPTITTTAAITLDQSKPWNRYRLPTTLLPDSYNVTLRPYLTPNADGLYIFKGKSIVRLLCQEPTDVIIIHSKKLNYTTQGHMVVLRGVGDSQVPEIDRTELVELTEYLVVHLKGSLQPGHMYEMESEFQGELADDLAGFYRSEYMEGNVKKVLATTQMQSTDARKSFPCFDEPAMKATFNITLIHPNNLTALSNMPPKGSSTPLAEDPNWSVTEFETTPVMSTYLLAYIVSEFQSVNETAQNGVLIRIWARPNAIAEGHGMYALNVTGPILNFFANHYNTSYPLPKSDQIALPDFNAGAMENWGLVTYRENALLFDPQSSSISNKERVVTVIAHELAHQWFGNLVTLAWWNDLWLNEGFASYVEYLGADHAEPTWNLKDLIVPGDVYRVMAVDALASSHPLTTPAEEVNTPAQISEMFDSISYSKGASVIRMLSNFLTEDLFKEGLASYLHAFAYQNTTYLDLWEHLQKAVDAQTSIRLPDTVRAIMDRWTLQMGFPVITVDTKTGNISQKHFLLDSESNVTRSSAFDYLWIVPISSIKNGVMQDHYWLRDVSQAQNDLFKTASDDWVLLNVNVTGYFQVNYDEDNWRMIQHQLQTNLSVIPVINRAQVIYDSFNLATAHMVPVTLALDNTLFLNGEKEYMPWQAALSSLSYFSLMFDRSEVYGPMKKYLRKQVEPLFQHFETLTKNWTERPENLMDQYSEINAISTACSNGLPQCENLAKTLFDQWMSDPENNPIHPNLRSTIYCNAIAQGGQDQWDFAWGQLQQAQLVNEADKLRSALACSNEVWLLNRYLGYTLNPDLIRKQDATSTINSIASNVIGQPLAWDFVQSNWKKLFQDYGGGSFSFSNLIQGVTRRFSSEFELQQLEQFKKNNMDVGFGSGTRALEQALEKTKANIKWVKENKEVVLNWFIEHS
Summary of the method: (§2)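 Porcine kidney microsomal APN (ammonium sulfate suspension) diluted 600-fold in 25 mM Tris-HCl pH 7.4. Preincubated with inhibitor for 10 min at room temperature, then Leu-pNA added (0.3 mM stock). Hydrolysis followed at 405 nm at room temperature. Rates normalized to a no-inhibitor control. Single point at 10 µM; IC50 from concentration-velocity curves. Bestatin used as reference.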

[3] = target: T3, Aminopeptidase N (Plasmodium falciparum FcB1/Columbia) (UniProt O96935); experiment: Inhibition of Plasmodium falciparum FcB1 M1 aminopeptidase at 10 uM; summary of the method: as §1
T3 sequence (whole entry): T1 sequence (O96935 whole entry)

[4] = target: T4, Aminopeptidase N (Sus scrofa) (UniProt P15145); experiment: Inhibition of pig kidney microsomal APN at 10 uM; summary of the method: as §2
T4 sequence (whole entry): T2 sequence (P15145 whole entry)

[5] = Stability in Zucker FA/FA rat plasma at 37degC; assay type: ADME, organism-based; details: read-out: Stability (converted)
Summary of the method: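 Compound at 100 µM final in male Zucker FA/FA rat plasma, stirred at 37 °C. Samples taken from 0 to 96 h, acidified with 0.14 M phosphoric acid and spiked with internal standard. Extracted three times with AcOEt and quantified by LC-MS-MS (MRM). Half-life derived.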

[6] = Solubility at pH 7.4; assay type: physicochemical; details: buffer
Summary of the method: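 10 mM DMSO stock diluted 50-fold into PBS pH 7.4 or MeOH. Shaken for 24 h at room temperature, centrifuged and filtered at 0.45 µm. Analysed by LC-MS-MS; solubility taken as the PBS/MeOH mass-signal area ratio.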

[7] = Distribution coefficient, log D at pH 7.4; assay type: physicochemical; details: octanol/water
Summary of the method: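 10 mM DMSO stock added to 1:1 octanol/PBS pH 7.4 and shaken for 2 h at room temperature. Phases separated and each quantified by LC-MS-MS. Log D taken as the log of the octanol/PBS concentration ratio from mass signals.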

[8] = Selectivity ratio, IC50 for pig APN /IC50 for Plasmodium falciparum FcB1 M1
Summary of the method: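 Ratio of IC50 values (APN/PfA-M1) from two parallel assays: native PfA-M1 purified from P. falciparum FcB1 (diluted 10-fold) and porcine kidney microsomal APN (diluted 600-fold), both in 25 mM Tris-HCl pH 7.4. Enzyme was preincubated 10 min at room temperature with inhibitor, then Leu-pNA added (0.3 mM solution). Kinetics were read at 405 nm, initial velocities normalized to no-inhibitor controls, and IC50 was taken from velocity–concentration plots.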

Plasmodium falciparum [9] = experiment: Antimalarial activity against chloroquine-resistant Plasmodium falciparum FcB1; assay type: functional, organism-based
Summary of the method: (§3)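 Asexual P. falciparum kept continuously on human erythrocytes; modified semiautomated microdilution method. Serially diluted drug added to asynchronous cultures (0.5% parasitemia, 1% final hematocrit) for 24 h at 37 °C, then [3H]hypoxanthine added per well. Growth inhibition from incorporated radioactivity relative to drug-free control on the same plate; IC50 from concentration-response curve, mean of three independent experiments.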

Plasmodium falciparum [10] = experiment: Antimalarial activity against chloroquine-sensitive Plasmodium falciparum F32; assay type: functional, organism-based; summary of the method: as §3

| SMILES | IC50 (Aminopeptidase N [1]) | IC50 (Aminopeptidase N [2]) | inhibition [3] | inhibition [4] | further results |
| --- | --- | --- | --- | --- | --- |
| CC(C)CC(C(=O)NO)C(=O)NCc1cccc2ccccc12 (stereo not drawn) | 0.091 µM | 8.58 µM | – | – | – |
| O=C(NO)C(Cc1cccc(Oc2ccccc2)c1)C(=O)NCc1ccccc1 (stereo not drawn) | 0.164 µM | > 10 µM | 96% | 79% | – |
| O=C(NO)/C(=C/c1ccccc1)C(=O)NCc1ccc(F)cc1 | 0.33 µM | > 10 µM | – | – | – |
| O=C(NO)/C(=C\c1ccccc1)C(=O)NCCCCc1ccccc1 | 0.013 µM | 3.24 µM | – | – | – |
| O=C(NO)C(Cc1cccc(Oc2ccccc2)c1)C(=O)NCc1ccc(C(F)(F)F)cc1 (stereo not drawn) | 0.231 µM | – | 102% | 84% | – |
| CC(C)CC(C(=O)NO)C(=O)NCc1cccc(Oc2ccccc2)c1 (stereo not drawn) | 0.045 µM | – | 88% | 96% | – |
| O=C(NO)C(Cc1cccc(Oc2ccccc2)c1)C(=O)NCc1ccc(Cl)cc1 (stereo not drawn) | 0.13 µM | 2.53 µM | 96% | 76% | – |
| CC(C)CC(C(=O)NO)C(=O)NCCCc1ccccc1 (stereo not drawn) | 0.79 µM | – | 98% | 95% | – |
| O=C(NO)C(Cc1cccc(Oc2ccccc2)c1)C(=O)NCCCc1ccccc1 (stereo not drawn) | 0.527 µM | – | 93% | 89% | – |
| O=C(NO)C(Cc1cccc(Oc2ccccc2)c1)C(=O)N1CCC(Cc2ccccc2)CC1 (stereo not drawn) | 0.248 µM | – | 97% | 65% | – |
| O=C(NO)C(Cc1ccccc1)C(=O)NCc1ccccc1 (stereo not drawn) | 0.125 µM | – | 94% | 69% | – |
| O=C(NCc1ccc(F)cc1)c1cc2ccccc2n(O)c1=O | > 10 µM | > 10 µM | – | – | half-life [5]: > 48 h |
| O=C(NO)C(Cc1ccccc1)C(=O)NCCCCc1ccccc1 (stereo not drawn) | 0.046 µM | > 10 µM | 94% | 81% | – |
| CC(C)CC(C(=O)NO)C(=O)NCc1ccc(F)cc1 (stereo not drawn) | 3.9 µM | – | 85% | 92% | – |
| O=C(NO)C(Cc1ccccc1)C(=O)NCc1cccc(-c2ccccc2)c1 (stereo not drawn) | 1.17 µM | – | 71% | 90% | – |
| O=C(NCCCCc1ccccc1)c1cc2ccccc2n(O)c1=O | > 10 µM | > 10 µM | – | – | – |
| CC(C)CC(C(=O)NO)C(=O)NCCCCc1ccccc1 (stereo not drawn) | 1.15 µM | – | 87% | 92% | – |
| O=C(NO)C(Cc1ccccc1)C(=O)NCCc1ccccc1 (stereo not drawn) | 1.01 µM | – | 82% | 70% | – |
| O=C(NO)/C(=C\c1ccccc1)C(=O)NCc1ccc(F)cc1 | 0.006 µM | 1.37 µM | – | – | half-life [5]: 22 h; solubility [6]: 198 µM (≈ 62.2 µg/mL); logD [7]: 1.1; Ratio IC50 [8]: 229; IC50 (Plasmodium falciparum [9]): 24 µM; IC50 (Plasmodium falciparum [10]): 13 µM |
| O=C(NO)C(Cc1cccc(Oc2ccccc2)c1)C(=O)N1CCc2ccccc2C1 (stereo not drawn) | 0.966 µM | – | 100% | 84% | – |
| CC(C)CC(C(=O)NO)C(=O)NCc1ccccc1 (stereo not drawn) | 0.495 µM | – | 19% | 39% | – |
| O=C(NO)C(Cc1ccccc1)C(=O)NCc1ccc(Cl)cc1 (stereo not drawn) | 0.17 µM | – | 93% | 80% | – |
| CC(C)CC(C(=O)NO)C(=O)N1CCC(Cc2ccccc2)CC1 (stereo not drawn) | 0.406 µM | – | 100% | 68% | – |
| CC(C)CC(C(=O)NO)C(=O)NCCc1ccccc1 (stereo not drawn) | 0.885 µM | – | 74% | 105% | – |
| O=C(NO)C(Cc1ccccc1)C(=O)NC1Cc2ccccc2C1 (stereo not drawn) | 1.93 µM | – | 26% | 61% | – |
| Cc1ccccc1CNC(=O)C(Cc1ccccc1)C(=O)NO (stereo not drawn) | 0.041 µM | 1.31 µM | 95% | 85% | – |
